Values after ≈ are worked out from the molar mass of the structure shown. Active and inactive are the calls of the source. Bounds are passed on as bounds.

Results on one compound are retold here after ChEMBL document CHEMBL4014276, “Diphenylurea derivatives for combating methicillin- and vancomycin-resistant Staphylococcus aureus” (Eur J Med Chem, 2017).

For series [1], the system named is Staphylococcus aureus. Nature of the series: Antibacterial activity against methicillin-resistant Staphylococcus aureus USA200 NRS383 clinical isolate after 20 hrs by broth microdilution method. The conditions noted are these: USA200 NRS383, 20 h. It is filed as functional. The procedure, abridged: (§1)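 CLSI broth microdilution in cation-adjusted Mueller Hinton broth; compounds serially diluted, triplicate samples; 37 °C, 20 h. MIC read visually as lowest concentration with no visible growth; mean of triplicate determinations reported.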
For orientation: Dilution methods test growth across graded concentrations, often in twofold steps.

For series [2], the system named is Staphylococcus aureus. Briefly: Bactericidal activity against methicillin-resistant Staphylococcus aureus USA300 NRS384 clinical isolate after 18 hrs by broth microdilution method. The format is functional. The conditions noted are these: USA300 NRS384, 18 h. The procedure, abridged: (§2)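 From MIC wells without visible growth, 5 uL spotted onto Tryptic soy agar, incubated 37 °C for at least 18 h; MBC taken as lowest concentration giving 99.9% growth inhibition.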

Series [3] relates to Staphylococcus aureus. Nature of the series: Bactericidal activity against methicillin-resistant Staphylococcus aureus USA400 NRS123 clinical isolate assessed as disruption of bacterial membrane by measuring leakage of 280 nM absorbing material at 5 times MIC after 30 mins by spectrophotometric method. The format is functional.
Series [4] relates to HaCaT. Briefly: Cytotoxicity against human HaCaT cells up to 32 ug/ml after 2 hrs by MTS assay. It is filed as cell-based. The procedure, abridged: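 Keratinocytes grown in DMEM with 10% FBS at 37 °C, 5% CO2; exposed in triplicate to 8, 16, 32 and 64 µg/mL for 2 h. DMSO-matched controls. MTS added for 4 h, absorbance at 490 nm. Viability expressed as % of DMSO-treated cells (mean of triplicate ± SD); one-way ANOVA with Dunnett's test, P < 0.05.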
(Tetrazolium assays rely on reduction of a dye to a coloured formazan, in cell work by metabolically active cells.)

For series [5], the system named is Staphylococcus aureus. Nature of the series: Antibacterial activity against methicillin-resistant Staphylococcus aureus USA400 NRS123 clinical isolate preincubated followed by bacterial subculturing for 2 weeks. It is filed as functional.
The subject of series [6] is Staphylococcus aureus. Briefly: Bactericidal activity against methicillin-resistant Staphylococcus aureus USA400 NRS123 clinical isolate after 18 hrs by broth microdilution method. The conditions noted are these: USA400 NRS123, 18 h. It is filed as functional. The procedure, abridged: as §2
The test system of series [7] is Staphylococcus aureus. Nature of the series: Antibacterial activity against methicillin-resistant Staphylococcus aureus USA300 NRS384 clinical isolate preincubated followed by bacterial subculturing for 2 weeks. The format is functional.
In series [8] the test system is Staphylococcus aureus. Briefly: Antibacterial activity against methicillin-resistant Staphylococcus aureus USA100 NRS382 clinical isolate after 20 hrs by broth microdilution method. The format is functional. The conditions noted are these: USA100 NRS382, 20 h. The procedure, abridged:
as §1

Series [9] relates to Staphylococcus aureus. Nature of the series: Bactericidal activity against methicillin-resistant Staphylococcus aureus USA400 NRS123 clinical isolate assessed as disruption of bacterial membrane by measuring leakage of 260 nM absorbing material at 5 times MIC after 30 mins by spectrophotometric method. It is filed as functional.
Series [10] deals with Staphylococcus aureus. Briefly: Bactericidal activity against methicillin-resistant Staphylococcus aureus USA100 NRS382 clinical isolate after 18 hrs by broth microdilution method. The conditions noted are these: USA100 NRS382, 18 h. The format is functional. The procedure, abridged: as §2
Series [11] deals with Staphylococcus aureus. Nature of the series: Antibacterial activity against methicillin-resistant Staphylococcus aureus USA300 NRS384 clinical isolate after 20 hrs by broth microdilution method. The format is functional. The conditions noted are these: USA300 NRS384, 20 h. The procedure, abridged:
as §1

In series [12] the test system is J774. Nature of the series: Cytotoxicity against mouse J774 cells at 8 ug/ml after 24 hrs by MTS assay. The format is cell-based. The conditions noted are these: j774, 24 h. The procedure, abridged: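 Murine macrophages cultured in DMEM plus 10% FBS, 37 °C, 5% CO2; compounds at 8, 16, 32, 64 µg/mL in triplicate for 24 h against DMSO-matched controls. MTS reagent 4 h, read at OD490. Viability as % of DMSO control (triplicate mean ± SD); one-way ANOVA, Dunnett's post hoc, P < 0.05.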

The subject of series [13] is Staphylococcus aureus. Briefly: Antibacterial activity against Staphylococcus aureus RN4220 NRS107 clinical isolate after 20 hrs by broth microdilution method. The format is functional. The conditions noted are these: RN4220 NRS107, 20 h. The procedure, abridged: as §1
In series [14] the test system is Staphylococcus aureus. Briefly: Bactericidal activity against methicillin-resistant Staphylococcus aureus USA200 NRS383 clinical isolate after 18 hrs by broth microdilution method. It is filed as functional. The conditions noted are these: USA200 NRS383, 18 h. The procedure, abridged:
as §2

The subject of series [15] is Staphylococcus aureus. Briefly: Antibacterial activity against vancomycin-resistant Staphylococcus aureus VRSA4 after 20 hrs by broth microdilution method. The format is functional. The conditions noted are these: VRSA4, 20 h. The procedure, abridged:
as §1

Series [16] has as its system Staphylococcus aureus. Nature of the series: Bactericidal activity against Staphylococcus aureus RN4220 NRS107 clinical isolate after 18 hrs by broth microdilution method. It is filed as functional. The conditions noted are these: RN4220 NRS107, 18 h. The procedure, abridged:
as §2

Series [17] has as its system Staphylococcus aureus. Nature of the series: Bactericidal activity against methicillin-resistant Staphylococcus aureus USA400 assessed as time required to reduce log10CFU of bacterial load at 4 times MIC by time kill assay. It is filed as functional.
Series [18] deals with Staphylococcus aureus. Briefly: Antibacterial activity against vancomycin-resistant Staphylococcus aureus VRSA10 after 20 hrs by broth microdilution method. The conditions noted are these: VRSA10, 20 h. The format is functional. The procedure, abridged: as §1
Series [19] concerns Staphylococcus aureus. Briefly: Antibacterial activity against methicillin-resistant Staphylococcus aureus USA100 NRS382 clinical isolate preincubated followed by bacterial subculturing for 2 weeks. The format is functional.
Series [20] deals with Staphylococcus aureus. Briefly: Antibacterial activity against methicillin-resistant Staphylococcus aureus USA400 NRS123 clinical isolate after 20 hrs by broth microdilution method. It is filed as functional. The conditions noted are these: USA400 NRS123, 20 h. The procedure, abridged:
as §1

For series [21], the system named is Staphylococcus aureus. Nature of the series: Bactericidal activity against vancomycin-resistant Staphylococcus aureus VRSA10 after 18 hrs by broth microdilution method. The conditions noted are these: VRSA10, 18 h. It is filed as functional. The procedure, abridged:
as §2

Series [22] deals with Staphylococcus aureus. Nature of the series: Antibacterial activity against methicillin-resistant Staphylococcus aureus USA200 NRS383 clinical isolate preincubated followed by bacterial subculturing for 2 weeks. The format is functional.
The test system of series [23] is Staphylococcus aureus. Nature of the series: Bactericidal activity against vancomycin-resistant Staphylococcus aureus VRSA4 after 18 hrs by broth microdilution method. The format is functional. The conditions noted are these: VRSA4, 18 h. The procedure, abridged: as §2

With `C/C(=N\NC(=N)N)c1ccc(NC(=O)Nc2ccc(OCCC(C)C)cc2)cc1`, the MIC – broadly, the lowest concentration that inhibits growth of the organism – in [1] stood at 2 µg/mL (≈ 5.04 µM); in [8], 4 µg/mL (≈ 10.1 µM); in series [11] it was 2 µg/mL (≈ 5.04 µM); in series [13], 2 µg/mL (≈ 5.04 µM); in [15], 4 µg/mL (≈ 10.1 µM); in [18], 2 µg/mL (≈ 5.04 µM). In series [20], the MIC is 2 µg/mL (≈ 5.04 µM). Further, the MBC in series [2], in series [6], in [10], in series [14], in [16] and in series [21] was 4 µg/mL (≈ 10.1 µM) each time. Moreover, the MBC (usually the smallest concentration meeting the test's criterion for killing) in [23] came out at 4 µg/mL (≈ 10.1 µM). The result in [3] and in series [9] was inactive. Further, the Activity entry is on record as “Non-Toxic” in series [4] and “Toxic” in series [12]. Besides, the result in series [5], in series [7], in series [19] and in series [22] was Active. Moreover, the Time result in [17] is on record as “<=4 hr”.
